UHRF1 binding: human UHRF1 methylated DNA binding inhibitors. Q96T88. UHRF1 binding to methylated oligo, TR-FRET. inhibition, % at 4.4 µM. hit rate 0.75% among 370,000; in the data active means inhibition above about 21%;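 further: UHRF1 SRA domain binding a hemimethylated CpG hairpin DNA probe; 0% = median of test compound wells and 100% = reference inhibitor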
Target sequence (Q96T88 whole entry, looked up, the tested form may be a part): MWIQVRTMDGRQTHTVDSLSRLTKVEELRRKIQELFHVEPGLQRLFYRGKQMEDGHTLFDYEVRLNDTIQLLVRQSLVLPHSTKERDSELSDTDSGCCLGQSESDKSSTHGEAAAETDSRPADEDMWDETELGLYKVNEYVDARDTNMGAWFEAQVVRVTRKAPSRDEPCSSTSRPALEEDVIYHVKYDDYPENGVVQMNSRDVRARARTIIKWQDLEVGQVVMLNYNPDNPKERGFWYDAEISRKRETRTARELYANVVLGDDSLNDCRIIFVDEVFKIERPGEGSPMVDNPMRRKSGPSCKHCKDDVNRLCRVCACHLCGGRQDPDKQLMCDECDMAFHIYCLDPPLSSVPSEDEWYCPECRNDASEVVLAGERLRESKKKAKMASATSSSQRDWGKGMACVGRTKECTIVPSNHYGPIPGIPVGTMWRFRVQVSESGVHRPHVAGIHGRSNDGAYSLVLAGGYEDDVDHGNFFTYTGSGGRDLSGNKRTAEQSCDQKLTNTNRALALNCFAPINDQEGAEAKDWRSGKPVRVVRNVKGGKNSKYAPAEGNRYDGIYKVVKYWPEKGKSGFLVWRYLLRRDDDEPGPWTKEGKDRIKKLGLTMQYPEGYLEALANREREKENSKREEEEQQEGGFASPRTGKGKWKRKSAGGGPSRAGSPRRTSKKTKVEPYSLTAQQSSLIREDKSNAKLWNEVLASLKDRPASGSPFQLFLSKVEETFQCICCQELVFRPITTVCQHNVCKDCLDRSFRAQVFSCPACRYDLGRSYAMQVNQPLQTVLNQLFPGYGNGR
PRMT1 FP inh: blocks human protein arginine methyltransferase 1; hit rate 1.3% among 370,000; recombinant PRMT1, activity-based probe fluorescence polarization; inhibition, % at 2.79 µM;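 active means inhibition above about 21% made by adding two undisclosed values, limit read from the data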
LEDGF integ inh: blocks HIV-1 LEDGF/p75-dependent DNA integration; TR-FRET IN-LEDGF/p75 DNA integration, Eu/Cy5; hit rate 0.64% among 370,000; inhibition, % at 3.7 µM;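 active means inhibition above the screen-wide mean plus 3 SD, cut at about 13% in these data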;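 further: signal is the Cy5 over europium emission ratio at 671 and 618 nm; 0% = plate median of compound wells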
ABHD5-PLIN5 inh: blocks binding of human ABHD5 to perilipin-5; hit rate 0.78% among 360,000; Split G. princeps luciferase complementation, luminescence, 4 h; Q00G26+Q8WTS1; inhibition, % at 4 µM;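 active means inhibition above the mean inhibition across every tested compound plus 3 SD, cut at about 22% in these data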;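 further: 0% = DMSO only wells and the 100% control is not disclosed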
RBBP9 inh: human RBBP9 hydrolase inhibition; O75884; recombinant RBBP9, FP-Rh probe fluorescence polarization; inhibition, % at 7.94 µM; hit rate 0.2% among 220,000;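 active means inhibition above the campaign mean of all tested compounds plus 3 SD, cut at about 14% in these data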;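 further: plate controls were DMSO wells with RBBP9 for no effect and wells lacking RBBP9 protein for full effect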
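Material: RBBP9 protein. Amount: RBBP9 at 2.5 µM in dispensed solution, before mixing. Schedule: 30 min then 45 min, 25 °C. Medium: Tris buffer pH 8.0, NaCl, Pluronic. Measured by: fluorescence polarization. Measure: percent inhibition from mP, scaled between DMSO and no-protein wells. Replication: one well per compound.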
MBD2 inh: blocks human MBD2 binding to methylated DNA; Q9UBB5; TR-FRET, MBD2 binding to methylated oligonucleotide; inhibition, % at 4.4 µM; hit rate 0.31% among 370,000; AID 686964; in the data active means inhibition above about 13%
PRMT1 confirm: confirmation of human PRMT1 inhibitors; recombinant His-PRMT1, activity-based probe fluorescence polarization; hit rate 42% among 3,300; inhibition, % at 2.79 µM; shares compounds with PRMT1 FP inh;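 active means mean inhibition across replicates above the hit cutoff derived for the earlier primary screen, cut at about 22% in these data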
Numbers without * were called inactive; nt = no result given. An excerpt weighted towards active compounds, which were near 3.1% of everything screened.

SMILES | UHRF1 binding | PRMT1 FP inh | LEDGF integ inh | ABHD5-PLIN5 inh | RBBP9 inh | MBD2 inh | PRMT1 confirm
COC(=O)c1ccccc1SC1CC(=O)N(c2ccccc2)C1=O (stereo not drawn) | 1 | 38* | -2 | 6 | 0 | 0 | 19
O=C(NC1CCCCC1)c1ccc(-c2ccccc2)cc1 | 3 | 42* | -4 | -8 | nt | 2 | -6
COc1cccc(N2C(=O)CC(N3CCC(C(N)=O)(N4CCCCC4)CC3)C2=O)c1 (stereo not drawn) | 5 | 54* | 1 | 5 | -3 | 4 | 2
O=S(=O)(c1ccccc1)c1nc(-c2ccco2)oc1NCc1cccnc1 | 3 | 32* | -4 | 16 | 6 | 3 | 4
COC(=O)[C@]12C[C@H](CC(=O)NCCC(C)C)C(=O)N(CCc3ccc(OC)c(OC)c3)C1=C[C@H](C(C)C)O[C@@H]2C1CC1 | 4 | -2 | -2 | nt | nt | 4 | nt
N=c1c2c(ccn1Cc1ccccc1)Oc1ccc3ccccc3c1C2c1ccccc1 (stereo not drawn) | 2 | -2 | -4 | nt | nt | 3 | nt
COc1ccc(OC)c(NC(=S)NCc2ccco2)c1 | 0 | -1 | -2 | -6 | -7 | 1 | nt
Cc1ccc(CNC(=O)c2coc(=O)c3ccccc23)o1 | -3 | 32* | 6 | 8 | 8 | 0 | 10
CCN(CC)S(=O)(=O)c1cccc(C(=O)N/N=C2\CCCC(=O)C2)c1 | 0 | 46* | -7 | 6 | -6 | 4 | -2
Cc1c(O)nc(SCC(=O)Nc2cccc(C(F)(F)F)c2)n(-c2ccccc2)c1=O | 4 | 95* | 1 | -6 | nt | -1 | 75*
O=C(CC1SC(=O)N(c2ccccc2)C1=O)Nc1ccc(Br)cc1 (stereo not drawn) | -2 | 32* | 2 | -8 | -6 | -6 | 102*
Cc1ccc(NNC(N)=S)cc1Cl | 2 | 28* | -9 | 0 | 2 | 1 | 3
CCOC(=O)[C@]12CCCCC/C=C\1N(CCc1ccc(Cl)cc1)C(=O)[C@H]2CC(=O)NCc1cccc2ccccc12 | -2 | -1 | 0 | nt | nt | 3 | nt
O=C(O)c1ccc(N/N=C/c2ccc(-c3ccccc3)cc2)cc1 | -1 | 4 | -2 | 15 | 1 | -5 | nt
Cc1ccccc1NC(=O)c1cccc(C(=O)Nc2ccccc2C)n1 | -1 | -4 | 4 | 1 | nt | -3 | nt
COc1ccc(CNS(=O)(=O)c2cc3c(cc2Br)CC(C)N3C(C)=O)cc1 (stereo not drawn) | 0 | -1 | -3 | nt | nt | 2 | nt
COC(=O)[C@]12C[C@H](CC(=O)NCCC(C)C)C(=O)N(Cc3ccc4c(c3)OCO4)C1=C[C@H](C(C)(C)C)O[C@@H]2C | 1 | -1 | 2 | nt | nt | -2 | nt
S=c1[nH]c(-c2ccc(Cl)cc2)cs1 | -1 | 31* | -3 | -13 | -8 | 1 | 54*
Cc1ccc(/C=C/C(=O)Nc2nccs2)o1 | -4 | 29* | 1 | 4 | 1 | -2 | 5
O=C(OCCN1CCN(C2CN(Cc3cn(Cc4ccccc4C(F)(F)F)nn3)S(=O)(=O)C2)CC1)c1cc2ccccc2o1 (stereo not drawn) | 7 | -1 | -2 | nt | nt | 4 | nt
Cc1ccc2[nH]c(=O)c(C(c3nnnn3CC3CCCO3)N3CCCc4ccccc43)cc2c1 (stereo not drawn) | -3 | 20 | 3 | -8 | 2 | 1 | nt
Cc1ccc(C(=O)/C=C/c2ccc(-c3ccccc3[N+](=O)[O-])o2)cc1 | 0 | 34* | -4 | 20 | -5 | 0 | -3
COc1ccccc1NS(=O)(=O)c1cc(NC(=O)c2ccc(Cl)nc2)ccc1Cl | 0 | -3 | -3 | -1 | -34 | 0 | nt
COC(=O)c1c(-c2ccco2)csc1NC(=O)C1CC=CCC1C(=O)O (stereo not drawn) | 3 | 27* | 3 | 17 | 1 | 2 | 4
Cc1cccc(N2C(=O)CC(Sc3nnc(C)s3)C2=O)c1 (stereo not drawn) | 1 | 61* | -1 | 2 | -15 | -2 | 44*
SMILES | UHRF1 binding | PRMT1 FP inh | LEDGF integ inh | ABHD5-PLIN5 inh | RBBP9 inh | MBD2 inh | PRMT1 confirm
Cn1c(=O)[nH]c(=O)c2c1nc(SCC(=O)O)n2CCc1ccccc1 | 2 | 26* | -1 | 0 | -6 | 3 | 5
OCC(O)C(O)C(O)C(O)C1NCCS1 (stereo not drawn) | -2 | 32* | -1 | -29 | -3 | -2 | 16
Nc1c(C(=O)C2CC2)sc2nc(-c3cccs3)cc(C(F)(F)F)c12 | 2 | 32* | 6 | -5 | -11 | 5 | -1
Clc1ccc(-n2c(SCc3cccc4ccccc34)nnc2-c2ccco2)cc1 | 0 | -2 | 2 | nt | nt | -10 | nt
CN=C1S/C(=C/c2cc(C)n(Cc3ccccc3)c2C)C(=O)N1C | -3 | -2 | 7 | nt | nt | -3 | nt
CC(C)(C)c1cc(C(=S)N2CCN(CCO)CC2)cc(C(C)(C)C)c1O | 0 | 27* | 5 | -2 | 0 | 6 | 19
CCN(CC)S(=O)(=O)c1cccc(-c2n[nH]c(=S)n2/N=C/c2ccc(OC(F)F)cc2)c1 | -1 | 51* | -3 | -4 | -7 | -3 | 34*
C=CCN1CC(COCc2ccccc2)OCCS1(=O)=O (stereo not drawn) | 1 | 3 | 0 | nt | nt | -8 | nt
C#CCNC(=O)C[C@H]1C[C@@]2(C(=O)OC)C(=C[C@H](C(C)(C)C)O[C@@H]2C)N(CCC2=CCCCC2)C1=O | 1 | 0 | -3 | nt | nt | 4 | nt
CCc1c(O)nc(SCC(=O)Nc2cc(C)on2)n(-c2ccccc2)c1=O | 4 | 53* | -3 | 0 | nt | 5 | 24*
Oc1cc(Br)ccc1C=Nc1ccc(N2CCCCC2)cc1 | -1 | 3 | 6 | -11 | -3 | -3 | nt
CCn1c2ccccc2c2cc(/C=N/n3c(C)nnc3C)ccc21 | 1 | 2 | -6 | -10 | -4 | -1 | nt
Cc1cccc(NC(=O)C2CC(=O)n3cnnc3S2)c1 (stereo not drawn) | 5 | 84* | 0 | 9 | -10 | 10 | 60*
CC(=O)c1cccc(NC(=O)CSc2ccc(-c3ccco3)nn2)c1 | 7 | 54* | 8 | 10 | nt | 3 | 66*
Nc1ccc(C(=O)OCC(=O)NC2CC2)cc1[N+](=O)[O-] | -2 | -1 | -6 | -7 | -5 | -3 | nt

Screening results as filed in PubChem.
